In brackets after ≈: the same amount, converted by molar mass.
What was measured:
[1] = system: Staphylococcus haemolyticus; test: Minimum inhibitory concentration against Staphylococcus haemolyticus L 602; type: functional
Summary of the method: (§1)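 MIC (µg/mL) by microbroth dilution in Iso-Sensitest broth; final inoculum 10^4 cfu/mL; 24 h at 37 °C in air.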

Streptococcus pyogenes [2] = test: Efficacy of compound administered perorally against Streptococcus pyogenes L 49 Septicemia in mouse; type: functional; details: po
Summary of the method: (§2)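 Mice were infected intraperitoneally with about 10^5 Strep. pyogenes L 49 cells, about 100 times the 50% lethal dose. Groups of 5–8 mice were treated once right after challenge, by the route stated in the line. ED50 (mg/kg) was derived from percentage survival at each dose on day 7 (Spearman-Kärber).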

[3] = system: Staphylococcus epidermidis; test: Minimum inhibitory concentration against Staphylococcus epidermidis ATCC 12228; type: functional; summary of the method: as §1
Streptococcus pyogenes [4] = test: Efficacy of compound administered subcutaneously against Streptococcus pyogenes L 49 Septicemia in mouse; type: functional; details: sc; summary of the method: as §2
Streptococcus pneumoniae = test: Minimum inhibitory concentration against Streptococcus pneumoniae L 44; type: functional
Summary of the method: (§3)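 MIC (µg/mL) by microbroth dilution in Todd-Hewitt broth, final inoculum 10^4 cfu/mL, incubated 24 h at 37 °C in air.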

[5] = Association constant to Ac2-L-Lys-D-Ala-D-Ala determined at pH 9; Value ranges from (9.5E4-3.5E5)
Enterococcus faecalis = test: Minimum inhibitory concentration against Enterococcus faecalis ATCC 7080; type: functional
Summary of the method: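 Microbroth dilution MIC (µg/mL), final inoculum 10^4 cfu/mL, incubated 24 h at 37 °C in air.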

Staphylococcus aureus = test: Minimum inhibitory concentration against Staphylococcus aureus L 165; type: functional; summary of the method: as §1
Streptococcus pyogenes [6] = test: Minimum inhibitory concentration against Streptococcus pyogenes L 49; type: functional; summary of the method: as §3

SMILES | MIC [3] [µg/mL] | MIC (Streptococcus pneumoniae) [µg/mL] | Ka [5] [M⁻¹] | MIC (Enterococcus faecalis) [µg/mL] | MIC (Staphylococcus aureus) [µg/mL] | MIC (Streptococcus pyogenes [6]) [µg/mL] | MIC [1] [µg/mL] | ED50 (Streptococcus pyogenes [2]) [mg/kg] | ED50 (Streptococcus pyogenes [4]) [mg/kg]
CC(=O)N[C@@H]1[C@H](O[C@@H]2c3ccc(c(Cl)c3)Oc3cc4cc(c3O[C@@H]3O[C@@H](CO)[C@@H](O)[C@H](O)[C@@H]3NC(=O)CCCCCCC(C)C)Oc3ccc(cc3Cl)C[C@H]3NC(=O)[C@H](N)c5ccc(O)c(c5)Oc5cc(O)cc(c5)[C@H](NC3=O)C(=O)N[C@H]4C(=O)N[C@H]3C(=O)N[C@@H]2C(=O)N[C@H](C(=O)NCCCN(CCCN)CCCN)c2cc(O)cc(O[C@H]4O[C@H](CO)[C@@H](O)[C@@H](O)[C@@H]4O)c2-c2cc3ccc2O)O[C@@H](CO)[C@@H](O)[C@@H]1O | 0.125 (≈ 0.061 µM) | 0.063 (≈ 0.0307 µM) | 350000 | 0.125 (≈ 0.061 µM) | 0.125 (≈ 0.061 µM) | 0.063 (≈ 0.0307 µM) | 2 (≈ 0.976 µM) |  | 
CC(=O)N[C@@H]1[C@H](O[C@@H]2c3ccc(c(Cl)c3)Oc3cc4cc(c3O[C@@H]3O[C@@H](CO)[C@@H](O)[C@H](O)[C@@H]3NC(=O)CCCCCCC(C)C)Oc3ccc(cc3Cl)C[C@H]3NC(=O)[C@H](N)c5ccc(O)c(c5)Oc5cc(O)cc(c5)[C@H](NC3=O)C(=O)N[C@H]4C(=O)N[C@H]3C(=O)N[C@@H]2C(=O)N[C@H](C(=O)NCCCNCCNCCCN)c2cc(O)cc(O[C@H]4O[C@H](CO)[C@@H](O)[C@@H](O)[C@@H]4O)c2-c2cc3ccc2O)O[C@@H](CO)[C@@H](O)[C@@H]1O | 0.125 (≈ 0.0614 µM) | 0.125 (≈ 0.0614 µM) | 350000 | 0.125 (≈ 0.0614 µM) | 0.25 (≈ 0.123 µM) | 0.063 (≈ 0.0309 µM) | 0.125 (≈ 0.0614 µM) |  | 
CC(=O)N[C@@H]1[C@H](O[C@@H]2c3ccc(c(Cl)c3)Oc3cc4cc(c3O[C@@H]3O[C@@H](CO)[C@@H](O)[C@H](O)[C@@H]3NC(=O)CCCCCCC(C)C)Oc3ccc(cc3Cl)C[C@H]3NC(=O)[C@H](N)c5ccc(O)c(c5)Oc5cc(O)cc(c5)[C@H](NC3=O)C(=O)N[C@H]4C(=O)N[C@H]3C(=O)N[C@@H]2C(=O)N[C@H](C(=O)NCCCNCCCN)c2cc(O)cc(O[C@H]4O[C@H](CO)[C@@H](O)[C@@H](O)[C@@H]4O)c2-c2cc3ccc2O)O[C@@H](CO)[C@@H](O)[C@@H]1O | 0.25 (≈ 0.125 µM) | 0.125 (≈ 0.0627 µM) | 350000 | 0.5 (≈ 0.251 µM) | 1 (≈ 0.502 µM) | 0.125 (≈ 0.0627 µM) | 2 (≈ 1 µM) |  | 

Compounds with a lower MIC [3], results first:

MIC [3] [µg/mL] | MIC (Streptococcus pneumoniae) [µg/mL] | Ka [5] [M⁻¹] | MIC (Enterococcus faecalis) [µg/mL] | MIC (Staphylococcus aureus) [µg/mL] | MIC (Streptococcus pyogenes [6]) [µg/mL] | SMILES | MIC [1] [µg/mL] | ED50 (Streptococcus pyogenes [2]) [mg/kg] | ED50 (Streptococcus pyogenes [4]) [mg/kg]
0.063 (≈ 0.0314 µM) | 0.125 (≈ 0.0623 µM) | 350000 | 0.125 (≈ 0.0623 µM) | 0.125 (≈ 0.0623 µM) | 0.063 (≈ 0.0314 µM) | CC(=O)N[C@@H]1[C@H](O[C@@H]2c3ccc(c(Cl)c3)Oc3cc4cc(c3O[C@@H]3O[C@@H](CO)[C@@H](O)[C@H](O)[C@@H]3NC(=O)CCCCCCC(C)C)Oc3ccc(cc3Cl)C[C@H]3NC(=O)[C@H](N)c5ccc(O)c(c5)Oc5cc(O)cc(c5)[C@H](NC3=O)C(=O)N[C@H]4C(=O)N[C@H]3C(=O)N[C@@H]2C(=O)N[C@H](C(=O)NCCCNCCCCN)c2cc(O)cc(O[C@H]4O[C@H](CO)[C@@H](O)[C@@H](O)[C@@H]4O)c2-c2cc3ccc2O)O[C@@H](CO)[C@@H](O)[C@@H]1O | 0.125 (≈ 0.0623 µM) | 81 | 0.05
0.063 (≈ 0.0305 µM) | 0.125 (≈ 0.0606 µM) | 350000 | 0.125 (≈ 0.0606 µM) | 0.125 (≈ 0.0606 µM) | 0.063 (≈ 0.0305 µM) | CC(=O)N[C@@H]1[C@H](O[C@@H]2c3ccc(c(Cl)c3)Oc3cc4cc(c3O[C@@H]3O[C@@H](CO)[C@@H](O)[C@H](O)[C@@H]3NC(=O)CCCCCCC(C)C)Oc3ccc(cc3Cl)C[C@H]3NC(=O)[C@H](N)c5ccc(O)c(c5)Oc5cc(O)cc(c5)[C@H](NC3=O)C(=O)N[C@H]4C(=O)N[C@H]3C(=O)N[C@@H]2C(=O)N[C@H](C(=O)NCCCNCCCCNCCCN)c2cc(O)cc(O[C@H]4O[C@H](CO)[C@@H](O)[C@@H](O)[C@@H]4O)c2-c2cc3ccc2O)O[C@@H](CO)[C@@H](O)[C@@H]1O | 0.125 (≈ 0.0606 µM) | 81 | 0.03
0.063 (≈ 0.0321 µM) | 0.125 (≈ 0.0636 µM) | 350000 | 0.125 (≈ 0.0636 µM) | 0.25 (≈ 0.127 µM) | 0.063 (≈ 0.0321 µM) | CC(=O)N[C@@H]1[C@H](O[C@@H]2c3ccc(c(Cl)c3)Oc3cc4cc(c3O[C@@H]3O[C@@H](CO)[C@@H](O)[C@H](O)[C@@H]3NC(=O)CCCCCCC(C)C)Oc3ccc(cc3Cl)C[C@H]3NC(=O)[C@H](N)c5ccc(O)c(c5)Oc5cc(O)cc(c5)[C@H](NC3=O)C(=O)N[C@H]4C(=O)N[C@H]3C(=O)N[C@@H]2C(=O)N[C@H](C(=O)NCCNCCN)c2cc(O)cc(O[C@H]4O[C@H](CO)[C@@H](O)[C@@H](O)[C@@H]4O)c2-c2cc3ccc2O)O[C@@H](CO)[C@@H](O)[C@@H]1O | 0.25 (≈ 0.127 µM) | 60 | 0.09

From ChEMBL document CHEMBL1125337, “Synthesis and antibacterial activity of a series of basic amides of teicoplanin and deglucoteicoplanin with polyamines” (J Med Chem, 1992)
